Laboratory results published in paper PMC4428392 (Anti-Cancer Agents in Medicinal Chemistry, 2014).
“And” between values parts separate entries of the source, which are not always exact repeats. Identical values can stand only once. Like-named read-outs stand apart in the source and are kept apart here.

Assays:
NCI-H460 = assay: MTT cytotoxicity assay in normoxia and hypoxia, NCI-H460; assay type: cell-based, Human; settings: Homo sapiens
Summary of the method: (§1)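 MCF-7 and HCT-116 were grown in DMEM; NCI-H460 in RPMI 1640 plus 10 mM HEPES; all media had 10% FBS, pyruvate and 1.5 g/L bicarbonate. Cells were seeded at 20000/well and grown 24 h at 20% O2, 5% CO2, 37 °C. Serial compound concentrations were then given for 24 h in normoxia, or for 6 h hypoxia (3% O2) followed by 18 h normoxia. MTT was read at 545 nm. IC50 came from linear regression of % inhibition versus log concentration, and HCR = IC50 normoxia/IC50 hypoxia.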

MCF-7 = assay: MTT cytotoxicity assay in normoxia and hypoxia, MCF-7; assay type: cell-based, Human
Summary of the method: as §1

HCT-116 cells [1] = assay: Cell cycle assay by flow cytometry; assay type: cell-based, Human; settings: 24 h
[2] = tested on: γ-H2AX and cleaved PARP in HCT-116 cells; assay: Dual-parameter γ-H2AX and cleaved PARP flow cytometry; assay type: cell-based, Human; settings: 30 µM, 24 h
HCT-116 cells [3] = assay: ROS analysis by flow cytometry; assay type: cell-based, Human
Summary of the method: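 HCT-116 cells were treated with test compound at 15 or 30 µM in normoxia or hypoxia (24 h per methods; legend states 18 h). They were stained with CM-H2DCFDA for 45 min, collected, and analysed on a FACSCalibur flow cytometer. Fluorescence was normalised to solvent control; mean ± SEM, n=3.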

HCT-116 = assay: MTT cytotoxicity assay in normoxia and hypoxia, HCT-116; assay type: cell-based, Human; settings: for IC50: Homo sapiens
Summary of the method: as §1

[4] = Partition coefficient octanol/aqueous buffer pH 7.4 by HPLC; assay type: physicochemical; settings: octanol/phosphate buffer pH 7.4, HPLC
Summary of the method: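 Octanol/phosphate buffer (pH 7.4) distribution was determined by HPLC at the compound retention time. Conditions: RP-18E column (4.6 × 150 mm, 5 µm) at 25 °C; isocratic water:acetonitrile 70:30 with 0.7% acetic acid at 0.5 mL/min; UV detection at 285 nm. Samples were dissolved in DMSO or methanol.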

γ-H2AX in HCT-116 cells = assay: Level of γ-H2AX by flow cytometry; assay type: cell-based, Human; settings: 30 µM, 24 h
[5] = tested on: caspase 3/7 in HCT-116 cells; assay: Caspase 3/7 activity; assay type: cell-based, Human; settings: 30 µM, 24 h
Summary of the method: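 HCT-116 cells were exposed to test compound at 30 µM for 24 h in normoxia or hypoxia. Cells were harvested, washed in PBS, centrifuged (350 g, 5 min) and stained with a FAM-FLICA caspase-3/7 inhibitor kit. Active caspase 3/7 was measured by flow cytometry. Data are mean ± SEM, n=3, compared with solvent control by one-way ANOVA with Tukey post hoc test.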

[6] = tested on: cleaved PARP in HCT-116 cells; assay: Level of cleaved PARP by flow cytometry; assay type: cell-based, Human; settings: HCT-116, hypoxia, 30 µM, 24 h

Compound: Nc1n[n+]([O-])c2ccccc2[n+]1[O-] [TPZ, 3-amino-1,2,4-benzotriazine-1,4-dioxide, reference compound]
- IC50 (NCI-H460; NCI-H460, 24 h, read-out: Cytotoxicity (IC50) NCI-H460 N): 85 ± 9.7 µM
- IC50 (NCI-H460; NCI-H460, read-out: Cytotoxicity (IC50) NCI-H460 H): 32.9 ± 2.1 µM
- HCR = IC50 (aerobic)/IC50 (hypoxia) (MCF-7): 6.3
- G1 (%) (HCT-116 cells [1]; HCT-116, hypoxia, 15 µM): 22.5±9.4%
- G2/M (%) (HCT-116 cells [1]; HCT-116, hypoxia, 15 µM): 35.2% and 35.2±4.9%
- S (%) (HCT-116 cells [1]; HCT-116, hypoxia, 15 µM): 34.7±6.0%
- Sub-G1 (%) (HCT-116 cells [1]; HCT-116, hypoxia, 15 µM): 7.3% and 7.3±2.7%
- G1 (%) (HCT-116 cells [1]; HCT-116, hypoxia, 30 µM): 26.3±5.5%
- G2/M (%) (HCT-116 cells [1]; HCT-116, hypoxia, 30 µM): 27.3% and 27.3±1.3%
- S (%) (HCT-116 cells [1]; HCT-116, hypoxia, 30 µM): 29.6±4.7%
- Sub-G1 (%) (HCT-116 cells [1]; HCT-116, hypoxia, 30 µM): 16.5% and 16.5±1.2%
- G1 (%) (HCT-116 cells [1]; HCT-116, normoxia, 15 µM): 41.9±1.7%
- G2/M (%) (HCT-116 cells [1]; HCT-116, normoxia, 15 µM): 33.1% and 33.1±3.7%
- S (%) (HCT-116 cells [1]; HCT-116, normoxia, 15 µM): 21.9±2.4%
- G1 (%) (HCT-116 cells [1]; HCT-116, normoxia, 30 µM): 35.3% and 35.3±1.4%
- G2/M (%) (HCT-116 cells [1]; HCT-116, normoxia, 30 µM): 39.1% and 39.1±4.0%
- S (%) (HCT-116 cells [1]; HCT-116, normoxia, 30 µM): 22.1±2.9%
- Sub-G1 (%) (HCT-116 cells [1]; HCT-116, normoxia, 30 µM): 3.2±0.5%
- cells expressing both γ-H2AX and cleaved PARP (upper right quadrant) ([2]; HCT-116, hypoxia): 1.9%
- cells expressing both γ-H2AX and cleaved PARP (upper right quadrant) ([2]; HCT-116, normoxia): 0.1%
- increase of ROS relative to control medium (HCT-116 cells [3]; HCT-116, hypoxia, 15 µM): 6 fold
- increase of ROS relative to control medium (HCT-116 cells [3]; HCT-116, hypoxia, 30 µM): 10.5 fold
- increase of ROS relative to control medium (HCT-116 cells [3]; HCT-116, normoxia, 15 µM): 1.5 fold
- increase of ROS relative to control medium (HCT-116 cells [3]; HCT-116, normoxia, 30 µM): 2 fold
- HCR = hypoxic cytotoxicity ratio IC50 (aerobic)/IC50 (hypoxic) (HCT-116; HCT-116): 2.6
- IC50 (HCT-116; HCT-116, 24 h, read-out: Cytotoxicity (IC50) HCT-116 N): 89.1 ± 14.5 µM
- IC50 (HCT-116; HCT-116, read-out: Cytotoxicity (IC50) HCT-116 H): 34.8 ± 8.3 µM
- IC50 (HCT-116; HCT-116, read-out: Cytotoxicity (IC50), cell kill under hypoxia): 34.8 µM
- Log P7.4 [4]: -0.42
- expression of γ-H2AX (γ-H2AX in HCT-116 cells; HCT-116, hypoxia, solvent control 4%): around 30%
- effect on expression of γ-H2AX (γ-H2AX in HCT-116 cells; HCT-116, normoxia): no significant effect
- level of active caspase 3/7 ([5]; HCT-116, hypoxia, solvent control 7%): about 41%
- effect on level of active caspase 3/7 ([5]; HCT-116, normoxia): no apparent effect
- cleaved PARP [6]: approximately 10%
